Assay results published in ChEMBL document CHEMBL1125212, “Dual-action cephalosporins: cephalosporin 3'-quinolone carbamates” (J Med Chem, 1991).
Values after ≈ are worked out from the molar mass of the structure shown.

Legend:
[1] = test system: Citrobacter freundii; test: The compound was tested in vitro for minimum inhibitory concentration against Citrobacter Freundii BS-16; format: functional
Method in brief: (§1)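 Agar dilution on Mueller-Hinton agar using 2-fold serial dilutions, giving final 128 to 0.0156 μg/mL (extended to 0.000977 μg/mL where needed). Inoculum was overnight broth culture diluted 100-fold, about 3×10^4 CFU/spot, applied by replicator. MIC read after overnight incubation at 36 °C.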

[2] = test system: Escherichia coli; test: The compound was tested in vitro for minimum inhibitory concentration against Escherichia coli ATCC 25922; format: functional; method in brief: as §1
[3] = test system: Escherichia coli; test: Minimum inhibitory concentration required to inhibit the activity of Escherichia coli ATCC 25922; format: functional; method in brief: as §1
[4] = test system: Escherichia coli; test: Minimum inhibitory concentration required to inhibit the activity of Escherichia coli UB1005; format: functional; method in brief: as §1
[5] = test system: Escherichia coli; test: Minimum inhibitory concentration for inhibition of [14C]- Pen G binding to Escherichia coli UB1005; format: functional
Method in brief: (§2)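 Membranes from sonicated E. coli UB1005 were solubilized. Binding to penicillin-binding proteins was measured as inhibition of [14C]penicillin G binding.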

[6] = test system: Escherichia coli; test: The compound was tested in vitro for minimum inhibitory concentration against Escherichia coli 257; format: functional; method in brief: as §1
[7] = test system: Enterococcus faecalis; test: The compound was tested in vitro for minimum inhibitory concentration against Enterococcus faecalis ATCC 29212; format: functional; method in brief: as §1
[8] = test system: Escherichia coli; test: The compound was tested in vitro for minimum inhibitory concentration against Escherichia coli TEM-1; format: functional; method in brief: as §1
[9] = test system: Enterobacter cloacae; test: The compound was tested in vitro for minimum inhibitory concentration against Enterobacter cloacae P99; format: functional
[10] = test system: Escherichia coli; test: Inhibitory activity on replicative DNA biosynthesis in Escherichia coli H560 (permeabilised cells); format: functional, organism-based
Method in brief: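 E. coli H560 cells permeabilized with toluene. ATP-dependent incorporation of [3H]thymidine into trichloroacetic acid-insoluble material was measured. IC50 taken as the concentration giving 50% inhibition.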

[11] = test system: Micrococcus luteus; test: The compound was tested in vitro for minimum inhibitory concentration against Micrococcus luteus ATCC 9341; format: functional; method in brief: as §1
[12] = organism: Mus musculus; test: Effective dose against mouse infected with Pseudomonas aeruginosa 8780 (LDs-240); format: functional
Method in brief: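 CD1 Swiss albino mice (18-20 g) infected intraperitoneally with 0.5 mL of diluted bacterial suspension. Challenge expressed as a multiple of LD50. Drug given subcutaneously at the dorsal neck base within 5 min of infection (1.0 mL), with a second treatment 3 h after infection. Dose range 250 to 0.05 mg/kg. Six mice per group. ED50 by the Reed-Muench method.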

[13] = organism: Mus musculus; test: Effective dose against mouse infected with Streptococcus pneumoniae 6301(LDs-5623); format: functional
Method in brief: (§3)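 Mouse protection test in CD1 Swiss albino mice (18-20 g) given an intraperitoneal challenge (0.5 mL of diluted culture), expressed as a multiple of LD50. A single subcutaneous dose of 1.0 mL test solution was given at the dorsal neck base within 5 min of infection. Dose range 250 to 0.05 mg/kg. Six mice per group. ED50 (protective dose) by Reed-Muench.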

[14] = test system: Proteus mirabilis; test: The compound was tested in vitro for minimum inhibitory concentration against Proteus mirabilis 90; format: functional
Method in brief: (§4)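 Proteus MICs by agar dilution on Mueller-Hinton medium containing 3% agar. Serial 2-fold dilutions gave final 128 to 0.0156 μg/mL (further to 0.000977 μg/mL). Inoculum was overnight broth diluted 100-fold, about 3×10^4 CFU/spot. Plates read after overnight incubation at 36 °C.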

[15] = test system: Pseudomonas aeruginosa; test: The compound was tested in vitro for minimum inhibitory concentration against Pseudomonas aeruginosa 18S/H; format: functional; method in brief: as §1
[16] = test system: Escherichia coli; test: The compound was evaluated for the inhibition of [14C]- Pen G binding to Escherichia coli UB1005 penicillin-binding protein 1a 90 kDa.; method in brief: as §2
[17] = test system: Escherichia coli; test: The compound was evaluated for the inhibition of [14C]- Pen G binding to Escherichia coli UB1005 penicillin-binding protein 1b 90 kDa.; method in brief: as §2
[18] = test system: Escherichia coli; test: The compound was evaluated for the inhibition of [14C]- Pen G binding to Escherichia coli UB1005 penicillin-binding protein 2 66 kDa.; method in brief: as §2
[19] = test system: Escherichia coli; test: The compound was evaluated for the inhibition of [14C]- Pen G binding to Escherichia coli UB1005 penicillin-binding protein 3 60 kDa.; method in brief: as §2
[20] = test system: Pseudomonas aeruginosa; test: The compound was tested in vitro for minimum inhibitory concentration against Pseudomonas aeruginosa 8780; format: functional; method in brief: as §1
[21] = test system: Proteus vulgaris; test: The compound was tested in vitro for minimum inhibitory concentration against Proteus vulgaris 1028 BC; format: functional; method in brief: as §4
[22] = test system: Staphylococcus aureus; test: The compound was tested in vitro for minimum inhibitory concentration against Staphylococcus aureus 67-0; format: functional; method in brief: as §1
[23] = test system: Staphylococcus aureus; test: (§5) The compound was tested in vitro for minimum inhibitory concentration against Staphylococcus aureus 753; format: functional; method in brief: as §1
[24] = test system: Streptococcus pyogenes; test: The compound was tested in vitro for minimum inhibitory concentration against Streptococcus pyogenes; format: functional
Method in brief: (§6)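 Streptococci tested by agar dilution on brain heart infusion agar with 20 units/mL bovine liver catalase. Final drug range 128 to 0.0156 μg/mL by 2-fold steps, extended to 0.000977 μg/mL when required. Inoculum about 3×10^4 CFU/spot from overnight broth diluted 100-fold. MIC after overnight incubation at 36 °C.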

[25] = test system: Serratia marcescens; test: The compound was tested in vitro for minimum inhibitory concentration against Serratia marcescens 1071; format: functional; method in brief: as §1
[26] = test system: Streptococcus pneumoniae; test: The compound was tested in vitro for minimum inhibitory concentration against Streptococcus pneumoniae 6301; format: functional; method in brief: as §6
[27] = test system: Staphylococcus aureus; test: (§7) The compound was tested in vitro for minimum inhibitory concentration against Staphylococcus aureus smith; format: functional; method in brief: as §1
[28] = organism: Mus musculus; test: Effective dose against mouse infected with Staphylococcus aureus 753 (MR) (LDs-6); format: functional; method in brief: as §3
[29] = test system: Klebsiella pneumoniae; test: The compound was tested in vitro for minimum inhibitory concentration against Klebsiella pneumoniae A; format: functional; method in brief: as §1
[30] = test system: Staphylococcus aureus; test: as §5; format: functional, staphylococcus aureus smith; method in brief: as §1
[31] = test system: Escherichia coli; test: Minimum inhibitory concentration for inhibition of [14C]- Pen G binding to Escherichia coli UB1005.; format: functional
Method in brief: (§8)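 Penicillin-binding protein assay using solubilized membranes from sonicated E. coli UB1005. Binding was read as inhibition of [14C]penicillin G binding to the PBPs.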

[32] = test system: Escherichia coli; test: The compound was evaluated for the inhibition of [14C]- Pen G binding to Escherichia coli UB1005 PBP1a 90 kDa.; format: functional; method in brief: as §8
[33] = test system: Escherichia coli; test: The compound was evaluated for the inhibition of [14C]- Pen G binding to Escherichia coli UB1005 PBP1b 90 kDa.; format: functional; method in brief: as §8
[34] = test system: Escherichia coli; test: The compound was evaluated for the inhibition of [14C]- Pen G binding to Escherichia coli UB1005 PBP3 60 kDa.; format: functional; method in brief: as §8
[35] = test system: Escherichia coli; test: The compound was evaluated for the inhibition of [14C]- Pen G binding to Escherichia coli UB1005 PBP2 66 kDa.; format: functional; method in brief: as §8
[36] = test system: Staphylococcus aureus; test: as §7; format: functional; remark: listed apart in the source
Method in brief: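 Agar dilution MIC on Mueller-Hinton agar. Compounds were serially diluted 2-fold in water; final agar concentrations ran from 128 to 0.0156 μg/mL, extended to 0.000977 μg/mL for very active compounds. Spots were inoculated by replicator with overnight broth cultures diluted 100-fold, about 3×10^4 CFU/spot. MIC was read after overnight incubation at 36 °C.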

| SMILES | MIC [1] | MIC [2] | MIC [5] | MIC [6] | MIC [7] | MIC [8] | MIC [9] | MIC [11] | MIC [14] | MIC [15] | Inhibitory concentration [16] | Inhibitory concentration [17] | Inhibitory concentration [18] | Inhibitory concentration [19] | MIC [20] | MIC [21] | MIC [22] | MIC [24] | MIC [25] | MIC [26] | other results |
| --- | --- | --- | --- | --- | --- | --- | --- | --- | --- | --- | --- | --- | --- | --- | --- | --- | --- | --- | --- | --- | --- |
| CO/N=C(\C(=O)N[C@@H]1C(=O)N2C(C(=O)O)=C(COC(=O)N3CCN(c4cc5c(cc4F)c(=O)c(C(=O)O)cn5C4CC4)CC3)CS[C@H]12)c1csc(N)n1 | 0.125 µg/mL (≈ 0.162 µM) | 0.031 µg/mL (≈ 0.0402 µM) | 0.5 µg/mL (≈ 0.649 µM) | 0.031 µg/mL (≈ 0.0402 µM) | 0.25 µg/mL (≈ 0.324 µM) | 0.063 µg/mL (≈ 0.0817 µM) | < 0.016 µg/mL | 0.031 µg/mL (≈ 0.0402 µM) | 0.063 µg/mL (≈ 0.0817 µM) | 1 µg/mL (≈ 1.3 µM) | 100 µg/mL | 30 µg/mL | > 100 µg/mL | 0.5 µg/mL | 1 µg/mL (≈ 1.3 µM) | 0.063 µg/mL (≈ 0.0817 µM) | 2 µg/mL (≈ 2.59 µM) | < 0.016 µg/mL | 0.25 µg/mL (≈ 0.324 µM) | < 0.016 µg/mL | MIC [3]: 0.03 µg/mL (≈ 0.0389 µM); MIC [4]: 0.5 µg/mL (≈ 0.649 µM); IC50 [10]: 0.9 µg/mL (≈ 1.17 µM); ED50 [12]: 33 mg/kg; ED50 [13]: 10 mg/kg; MIC [23]: 2 µg/mL (≈ 2.59 µM); MIC [27]: 0.5 µg/mL (≈ 0.649 µM); ED50 [28]: 28 mg/kg; MIC [29]: 0.125 µg/mL (≈ 0.162 µM) |
| CC(=O)OCC1=C(C(=O)O)N2C(=O)[C@@H](NC(=O)COc3ccccc3)[C@H]2SC1 | > 128 µg/mL | 128 µg/mL (≈ 315 µM) | > 128 µg/mL | 64 µg/mL (≈ 157 µM) | 32 µg/mL (≈ 78.7 µM) | 128 µg/mL (≈ 315 µM) | > 128 µg/mL | 0.125 µg/mL (≈ 0.308 µM) | 32 µg/mL (≈ 78.7 µM) | > 128 µg/mL | 0.5 µg/mL | 100 µg/mL | > 100 µg/mL | 10 µg/mL | > 128 µg/mL | > 128 µg/mL | 128 µg/mL (≈ 315 µM) | 0.125 µg/mL (≈ 0.308 µM) | > 128 µg/mL | 0.125 µg/mL (≈ 0.308 µM) | MIC [30]: 128 µg/mL (≈ 315 µM); MIC [27]: 0.063 µg/mL (≈ 0.155 µM); MIC [29]: 128 µg/mL (≈ 315 µM) |
| CC(C)(O/N=C(\C(=O)N[C@@H]1C(=O)N2C(C(=O)[O-])=C(C[n+]3ccccc3)CS[C@H]12)c1csc(N)n1)C(=O)O [CEFTAZIDIME] | – | – | – | – | – | – | – | – | – | – | – | – | – | – | – | – | – | – | – | – | MIC [31]: 0.1 µg/mL (≈ 0.183 µM); Inhibitory concentration [32]: 10 µg/mL; Inhibitory concentration [33]: 10 µg/mL; Inhibitory concentration [34]: 0.5 µg/mL; Inhibitory concentration [35]: > 100 µg/mL |
| CO/N=C(\C(=O)N[C@@H]1C(=O)N2C(C(=O)O)=C(COC(C)=O)CS[C@H]12)c1csc(N)n1 [CEFOTAXIME] | 32 µg/mL (≈ 70.3 µM) | 0.063 µg/mL (≈ 0.138 µM) | 0.06 µg/mL (≈ 0.132 µM) | 0.031 µg/mL (≈ 0.0681 µM) | 0.25 µg/mL (≈ 0.549 µM) | 0.063 µg/mL (≈ 0.138 µM) | 64 µg/mL (≈ 141 µM) | 0.031 µg/mL (≈ 0.0681 µM) | < 0.016 µg/mL | 128 µg/mL (≈ 281 µM) | < 0.1 µg/mL | 0.5 µg/mL | 100 µg/mL | < 0.1 µg/mL | 16 µg/mL (≈ 35.1 µM) | > 128 µg/mL | > 128 µg/mL | < 0.016 µg/mL | 32 µg/mL (≈ 70.3 µM) | < 0.016 µg/mL | ED50 [12]: > 100 mg/kg; ED50 [13]: 15 mg/kg; MIC [30]: > 128 µg/mL; MIC [36]: 2 µg/mL (≈ 4.39 µM); ED50 [28]: > 100 mg/kg; MIC [29]: 0.031 µg/mL (≈ 0.0681 µM) |
